Results: ChEMBL document CHEMBL5724801, “EUbOPEN Chemogenomics Library - Multiplex” (2024)
Several values for one entry are separate records, joined by “and”; a condition that tells them apart may be missing. Equal values may be shown once.

Test system: U2OS
Assay: Multiplex assay against U2OS
Type: toxicity, cell-based
Details: human
How it was run: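 Live cells carried four stains from seeding: Hoechst33342, BioTracker Green Microtubule Cytoskeleton Dye, MitoTracker Red and Annexin V Alexa Fluor 680. They were imaged on a CQ1 microscope at 37°C and 5% CO2 after compound addition. Using CellPathfinder machine-learning gating, cells were split into Hoechst high-intensity objects or normal cells, normal cells into healthy, pyknosed or fragmented nuclei, and pyknosed cells into mitotic or apoptotic; tubulin, mitochondrial-mass and membrane-permeability phenotypes are per cents of healthy-nucleus cells.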

[1] = 12 h, 1 µM, compound concentration 1 uM
[2] = 12 h, 10 µM, compound concentration 10 uM
[3] = 24 h, 1 µM, compound concentration 1 uM
[4] = 24 h, 10 µM, compound concentration 10 uM
[5] = 48 h, 1 µM, compound concentration 1 uM
[6] = 48 h, 10 µM, compound concentration 10 uM

SMILES: C[C@H](NC(=O)CNC(=O)c1cccc(Cl)c1)c1ccccc1
- Population Apoptotic (%) [1]: 78% and 71%
- Population Fragmented Nuclei (%) [1]: 26% and 20%
- Population Healthy Nuclei (%) [1]: 61% and 68%
- Population Hoechst High Intensity Objects (%) [1]: 3%
- Population Membrane Permeable-Phenotype (%) [1]: 6% and 8%
- Population Mitochondria Different-Phenotype (%) [1]: 4% and 2%
- Population Mitotic Cells (%) [1]: 21% and 28%
- Population Normal (%) [1]: 96%
- Population Pyknosed Nuclei (%) [1]: 12% and 11%
- Population Tubulin-Different-Phenotype (%) [1]: 2%
- Total Cell Count [1]: 242 and 124
- Population Apoptotic (%) [2]: 68% and 66%
- Population Fragmented Nuclei (%) [2]: 24% and 13%
- Population Healthy Nuclei (%) [2]: 63% and 82%
- Population Hoechst High Intensity Objects (%) [2]: 2% and 0%
- Population Membrane Permeable-Phenotype (%) [2]: 9% and 2%
- Population Mitochondria Different-Phenotype (%) [2]: 3%
- Population Mitotic Cells (%) [2]: 31% and 33%
- Population Normal (%) [2]: 97% and 100%
- Population Pyknosed Nuclei (%) [2]: 11% and 4%
- Population Tubulin-Different-Phenotype (%) [2]: 4% and 2%
- Total Cell Count [2]: 198 and 150
- Population Apoptotic (%) [3]: 79% and 88%
- Population Fragmented Nuclei (%) [3]: 19%
- Population Healthy Nuclei (%) [3]: 71% and 69%
- Population Hoechst High Intensity Objects (%) [3]: 2%
- Population Membrane Permeable-Phenotype (%) [3]: 7% and 4%
- Population Mitochondria Different-Phenotype (%) [3]: 2% and 4%
- Population Mitotic Cells (%) [3]: 20% and 11%
- Population Normal (%) [3]: 97%
- Population Pyknosed Nuclei (%) [3]: 8% and 10%
- Population Tubulin-Different-Phenotype (%) [3]: 2% and 0%
- Total Cell Count [3]: 275 and 168
- Population Apoptotic (%) [4]: 90% and 71%
- Population Fragmented Nuclei (%) [4]: 24% and 12%
- Population Healthy Nuclei (%) [4]: 61% and 83%
- Population Hoechst High Intensity Objects (%) [4]: 1%
- Population Membrane Permeable-Phenotype (%) [4]: 6% and 4%
- Population Mitochondria Different-Phenotype (%) [4]: 4% and 2%
- Population Normal (%) [4]: 98%
- Population Pyknosed Nuclei (%) [4]: 13% and 3%
- Population Tubulin-Different-Phenotype (%) [4]: 2% and 3%
- Total Cell Count [4]: 239 and 189
- Population Apoptotic (%) [5]: 74% and 100%
- Population Fragmented Nuclei (%) [5]: 18% and 17%
- Population Healthy Nuclei (%) [5]: 71% and 70%
- Population Hoechst High Intensity Objects (%) [5]: 3% and 2%
- Population Membrane Permeable-Phenotype (%) [5]: 6% and 4%
- Population Mitochondria Different-Phenotype (%) [5]: 3%
- Population Mitotic Cells (%) [5]: 25% and 0%
- Population Normal (%) [5]: 96% and 97%
- Population Pyknosed Nuclei (%) [5]: 10% and 11%
- Population Tubulin-Different-Phenotype (%) [5]: 1% and 2%
- Total Cell Count [5]: 401 and 205
- Population Apoptotic (%) [6]: 81% and 100%
- Population Fragmented Nuclei (%) [6]: 19% and 12%
- Population Healthy Nuclei (%) [6]: 73% and 80%
- Population Hoechst High Intensity Objects (%) [6]: 2% and 1%
- Population Membrane Permeable-Phenotype (%) [6]: 6% and 4%
- Population Mitochondria Different-Phenotype (%) [6]: 2% and 1%
- Population Mitotic Cells (%) [6]: 18% and 0%
- Population Normal (%) [6]: 97% and 98%
- Population Pyknosed Nuclei (%) [6]: 7%
- Population Tubulin-Different-Phenotype (%) [6]: 4% and 1%
- Total Cell Count [6]: 311 and 279

SMILES: Cc1ccccc1C(=O)Nc1ccc(C(=O)N2CCCC(N(C)C)c3ccccc32)cc1.Cl (stereo not given)
- Population Apoptotic (%) [1]: 91% and 77%
- Population Fragmented Nuclei (%) [1]: 20% and 14%
- Population Healthy Nuclei (%) [1]: 70% and 79%
- Population Hoechst High Intensity Objects (%) [1]: 1%
- Population Membrane Permeable-Phenotype (%) [1]: 5% and 4%
- Population Mitochondria Different-Phenotype (%) [1]: 3% and 5%
- Population Mitotic Cells (%) [1]: 8% and 22%
- Population Normal (%) [1]: 98%
- Population Pyknosed Nuclei (%) [1]: 8% and 5%
- Population Tubulin-Different-Phenotype (%) [1]: 4% and 1%
- Total Cell Count [1]: 282 and 157
- Population Apoptotic (%) [2]: 59% and 56%
- Population Fragmented Nuclei (%) [2]: 18%
- Population Healthy Nuclei (%) [2]: 55% and 62%
- Population Hoechst High Intensity Objects (%) [2]: 4% and 1%
- Population Membrane Permeable-Phenotype (%) [2]: 14% and 15%
- Population Mitochondria Different-Phenotype (%) [2]: 11% and 25%
- Population Mitotic Cells (%) [2]: 40% and 43%
- Population Normal (%) [2]: 95% and 98%
- Population Pyknosed Nuclei (%) [2]: 25% and 19%
- Population Tubulin-Different-Phenotype (%) [2]: 8% and 15%
- Total Cell Count [2]: 213 and 83
- Population Apoptotic (%) [3]: 88% and 66%
- Population Fragmented Nuclei (%) [3]: 18% and 13%
- Population Healthy Nuclei (%) [3]: 70% and 77%
- Population Hoechst High Intensity Objects (%) [3]: 0% and 1%
- Population Membrane Permeable-Phenotype (%) [3]: 6% and 5%
- Population Mitochondria Different-Phenotype (%) [3]: 3% and 4%
- Population Mitotic Cells (%) [3]: 11% and 33%
- Population Normal (%) [3]: 99% and 98%
- Population Pyknosed Nuclei (%) [3]: 10% and 9%
- Population Tubulin-Different-Phenotype (%) [3]: 4% and 3%
- Total Cell Count [3]: 333 and 192
- Population Apoptotic (%) [4]: 71% and 46%
- Population Fragmented Nuclei (%) [4]: 16% and 27%
- Population Healthy Nuclei (%) [4]: 51% and 53%
- Population Hoechst High Intensity Objects (%) [4]: 4% and 5%
- Population Membrane Permeable-Phenotype (%) [4]: 16% and 18%
- Population Mitochondria Different-Phenotype (%) [4]: 14% and 18%
- Population Mitotic Cells (%) [4]: 28% and 53%
- Population Normal (%) [4]: 95% and 94%
- Population Pyknosed Nuclei (%) [4]: 31% and 18%
- Population Tubulin-Different-Phenotype (%) [4]: 6% and 18%
- Total Cell Count [4]: 211 and 73
- Population Apoptotic (%) [5]: 85% and 83%
- Population Fragmented Nuclei (%) [5]: 14% and 15%
- Population Healthy Nuclei (%) [5]: 71% and 72%
- Population Hoechst High Intensity Objects (%) [5]: 1%
- Population Membrane Permeable-Phenotype (%) [5]: 5% and 7%
- Population Mitochondria Different-Phenotype (%) [5]: 3% and 5%
- Population Mitotic Cells (%) [5]: 14% and 16%
- Population Normal (%) [5]: 98%
- Population Pyknosed Nuclei (%) [5]: 13% and 12%
- Population Tubulin-Different-Phenotype (%) [5]: 3% and 4%
- Total Cell Count [5]: 414 and 248
- Population Apoptotic (%) [6]: 71% and 84%
- Population Fragmented Nuclei (%) [6]: 28%
- Population Healthy Nuclei (%) [6]: 43% and 42%
- Population Hoechst High Intensity Objects (%) [6]: 8%
- Population Membrane Permeable-Phenotype (%) [6]: 17% and 11%
- Population Mitotic Cells (%) [6]: 28% and 16%
- Population Normal (%) [6]: 91%
- Population Pyknosed Nuclei (%) [6]: 28% and 29%
- Population Tubulin-Different-Phenotype (%) [6]: 7% and 13%
- Total Cell Count [6]: 206 and 93
